# TAAR1 antag – human TAAR1 antagonists, primary screen, Fluo-8 calcium fluorescence, CHO RD-HGA16 cells; antagonist; inhibition, % at 3 µM; 1.5% of 360,000 active;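 active = inhibition above a per-plate cutoff, the mean inhibition of test compounds on that plate plus 3 SD, cut at about 49% in these data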;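 also: 0% = DMSO plus EC80 beta-PEA response and 100% = DMSO alone without agonist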
#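 Test system: hTAAR1-expressing CHO RD-HGA16 cells, Gα16-coupled; Probe or stimulus: EC80 β-phenethylamine stimulus; Compound dosing: single nominal final test compound concentration of 3 µM; Timing: 140 s kinetic read after compound, 140 s after agonist; Signal: Fluo-8 calcium-sensitive fluorescence; Measure: % inhibition of agonist calcium response; Controls: DMSO and EC80 PEA controls.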
# CHO parental Ca – ATP-evoked calcium signal inhibitors, parental CHO, primary screen, counter-screen for OX1R antagonist project, cell-based, fluorescence, Fluo-8 calcium dye; parental CHO-K1, ATP-induced calcium, Fluo-8 fluorescence; inhibition, % at 5.6 µM; 0.63% of 330,000 active; AID 463079, 2010;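 active = inhibition above that plate's mean sample inhibition plus 3 SD, cut at about 26% in these data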;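 also: 0% = ATP-challenged DMSO wells and 100% = DMSO wells without ATP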
#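 Test system: untransfected parental CHO cell line; also added: ATP stimulus; dosing: 5.6 µM, single dose; signal: calcium-sensitive Fluo-8 fluorescence; measure: percent inhibition of ATP-evoked calcium rise, normalized to controls; benchmarks: low control ATP plus DMSO, high control DMSO only; replication: one well per compound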
# OX1R antag-1 – antagonists of human orexin 1 receptor (OX1R); OX1R-expressing cells, FRET antagonist read-out; inhibition, % at 6.6 µM; 1.8% of 330,000 active; Orexin/Hypocretin receptor type 1 (Homo sapiens), O43613; in the data active = inhibition mostly above about 38%, no sharp cut-off; inactive = mostly below about 40%;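 also: 0% = agonist challenge alone and 100% = reference antagonist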
# Target sequence (O43613 whole entry, looked up): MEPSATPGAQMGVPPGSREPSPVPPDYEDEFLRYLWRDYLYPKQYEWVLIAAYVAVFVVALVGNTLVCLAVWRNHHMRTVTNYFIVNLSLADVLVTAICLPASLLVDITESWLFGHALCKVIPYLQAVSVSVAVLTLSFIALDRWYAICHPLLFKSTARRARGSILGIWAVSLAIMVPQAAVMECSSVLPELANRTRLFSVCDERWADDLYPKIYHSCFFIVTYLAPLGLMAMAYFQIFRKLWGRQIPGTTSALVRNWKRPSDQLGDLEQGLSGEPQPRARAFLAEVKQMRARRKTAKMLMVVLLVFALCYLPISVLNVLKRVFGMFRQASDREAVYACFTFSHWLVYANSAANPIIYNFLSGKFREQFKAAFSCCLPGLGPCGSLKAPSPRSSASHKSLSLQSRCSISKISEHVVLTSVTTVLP
# TAAR1 ag – human TAAR1 agonists, primary screen, Fluo-8 calcium fluorescence, CHO RD-HGA16 cells; Trace amine-associated receptor 1 (Homo sapiens), Q96RJ0; vehicle wells 0%, saturating PEA agonist 100%; activation, % at 3 µM; 0.99% of 360,000 active; AID 624467, 2012;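 active = activation above the mean activation of all test compounds in the run plus 3 SD, cut at about 38% in these data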
#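 System: CHO-derived RD-HGA16 cells with stable Gα16 and human TAAR1. Times: 17-24 h plating, Fluo-8 75 min 37 °C, 30 min RT. Measured by: calcium-sensitive Fluo-8 signal, excitation 470-495, emission 515-575 nm. Read-out basis: % activation relative to PEA EC100 response. Control set: DMSO and PEA EC100. Repeats: no replicates (n 1).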
# OX1R antag-2 – OX1R (HCRTR1) antagonists, primary screen, fluorescence, CHO/OX1R cells, Fluo-8 calcium, orexin A; Orexin/Hypocretin receptor type 1 (Homo sapiens), O43613; Fluo-8 calcium fluorescence; inhibition, % at 5 µM; 0.43% of 330,000 active;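 active = inhibition above its plate's threshold, mean inhibition of all tested compounds on the plate plus 3 SD, cut at about 37% in these data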;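 also: 0% = orexin A challenge wells and 100% = SB-334867-A antagonist wells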
# GPR7 antag – GPR7 receptor antagonists, primary screen, cell-based, fluorescence, single concentration | 1.1% of 290,000 active | GPR7-expressing cells, fluorescence antagonist assay | inhibition, % at 4.4 µM; in the data active = inhibition above about 16%, passing the limit was not always enough;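 also: cells stimulated with the agonist NPW; 0% = agonist with vehicle and 100% = vehicle without agonist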
# Active calls of the source: *; . = no result shown. Hits are enriched below; roughly 4.6% of the tested compounds scored in any of these assays.
SMILES,TAAR1 antag,CHO parental Ca,OX1R antag-1,TAAR1 ag,OX1R antag-2,GPR7 antag
COc1ccc(CN2CC[C@H]3C=CC[C@@H](C(=O)NCCc4ccccc4)[C@H]3C2=O)cc1OC,2.1,-17.4,69.8*,15.2,19.8,.
O=C(Nc1ccc(F)cc1)Nc1ccc2c(c1)CCC2,19.4,39.0*,10.1,1.5,6.9,-9.6
CN(Cc1ccccc1)C(=O)c1ccc(Cc2cn(C)c3ccccc23)nc1,-12.5,.,.,3.0,.,.
Cc1ccc(C(=O)NNC(=O)c2cccc(C)c2)cc1,1.8,5.0,9.5,4.0,-5.1,-12.7
Cc1ccc(S(=O)(=O)/N=C2/NC(=O)/C(=C\c3ccccc3)S2)cc1,15.3,10.1,32.6*,-1.7,4.1,.
CCOC(=O)Cn1c(COc2ccccc2OC)[n+](C)c2ccccc21,8.4,-8.2,6.1,0.0,-17.6,.
Cc1ccc(N2CC(C(=O)Nc3ccc(N4CCOCC4)cc3)CC2=O)cc1C (stereo not drawn),-6.1,10.4,8.5,1.4,-14.9,20.5
COc1cccc2cc(C(=O)OC3CCN(C)CC3)c(=O)oc12,21.8,-14.2,40.2,0.8,-30.4,-4.0
O=C(Nc1ccncc1)c1ccc2c(c1)C(=O)N(CC1CCCO1)C2=O (stereo not drawn),35.2,-15.8,53.5*,36.5,-13.9,-8.6
CC(=O)Nc1ccc(NC(=O)C(C)OC(=O)CCCN2C(=O)c3cccc4cccc(c34)C2=O)cc1 (stereo not drawn),-1.1,-23.6,74.1*,10.0,-4.0,.
Cc1cc(NC(=O)c2cc([N+](=O)[O-])cc([N+](=O)[O-])c2C)no1,11.5,-9.3,75.9,-0.1,-23.3,3.3
CCOc1cc(/C=C2/NC(=O)NC2=O)cc(Br)c1OCc1ccc(C(=O)O)cc1,9.7,-9.1,12.8,3.6,-19.9,-2.0
C/C(=N\NC(=O)c1nn(C)c(C)c1Br)c1cccc(NC(=O)c2ccc(F)cc2)c1,10.0,-8.5,5.2,1.8,-24.0,0.6
COc1ccc(N2CC(C(=O)Nc3ccccc3C(=O)NC3CC3)CC2=O)cc1 (stereo not drawn),-9.0,-14.1,20.1,0.9,-0.3,-13.9
Cn1ncc(Cl)c1C(=O)Nc1ccc2c(c1)OCO2,-7.0,-3.7,11.9,0.0,-1.8,-22.1
O=S(=O)(NCc1ccc2c(c1)OCO2)c1ccc2oc3ccccc3c2c1,9.1,-3.9,52.3*,12.8,-7.6,-4.2
O=C(NN=C1c2ccccc2-c2ccccc21)c1ccccn1,.,-31.9,75.4*,.,85.1*,-12.3
O=C(NCCSc1c(-c2ccccc2)[nH]c2ccccc12)c1cc2ccccc2oc1=O,22.1,-10.7,56.0*,0.6,-5.8,-7.1
O=C(Nc1cccc(C(F)(F)F)c1)NC1CCN(S(=O)(=O)c2ccc(F)cc2)CC1,17.7,33.6*,7.0,13.3,-4.6,9.5
Cc1ccc(NS(=O)(=O)c2cc(C(=O)NCCSc3ccc(C)cc3)ccc2C)cc1,15.3,2.4,12.3,7.1,-16.5,-10.1
N#Cc1ccc(CN2CCN(C(=O)C3CC(=O)N(c4ccccc4F)C3)CC2)cc1 (stereo not drawn),24.3,-8.3,6.1,-0.6,-9.1,.
COC(=O)/C=C1\OC(c2ccccc2)=CC1=O,.,-11.6,18.7,.,-8.8,-7.9
O=C(Cn1ccc2cc(S(=O)(=O)N3CCCC3)ccc21)NCc1ccco1,-6.4,-15.1,11.3,0.4,-19.3,-5.2
COc1cccc(CC(=O)Nc2nc(-c3ccc(F)c(F)c3)cs2)c1,52.1*,-9.9,8.2,3.9,-20.5,17.2
Nc1[nH]c(C(=O)c2ccccc2)c(-c2cccnc2)c1C(=O)NC1CCCCC1,2.8,.,.,3.2,.,.
